Screens as filed in PubChem BioAssay.
RGS4 inh – inhibitors of human RGS4; P49798; HEK293 M3R/RGS4 inducible, Fluo-4 calcium flux; stronger effect = higher value; triggered by carbachol at its EC20; B-score at 10 µM; hit rate 0.45% among 310,000; AID 463165;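 active means B-score, a plate-corrected calcium signal, over three deviations above library mean, with baseline fluorescence within five deviations of library mean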;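 further: RGS4 expression induced by doxycycline in cells with stable M3 receptor; B-score is computed from the integrated fluorescence ratio over baseline after carbachol; higher B-score means a larger calcium signal and so more RGS4 inhibition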
Target sequence (P49798 whole entry, looked up): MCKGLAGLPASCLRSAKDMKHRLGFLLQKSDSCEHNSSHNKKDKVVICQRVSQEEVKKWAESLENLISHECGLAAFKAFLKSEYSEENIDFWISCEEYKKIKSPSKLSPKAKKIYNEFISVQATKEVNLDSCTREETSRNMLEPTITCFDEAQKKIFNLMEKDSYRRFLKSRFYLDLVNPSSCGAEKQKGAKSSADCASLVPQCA
MrgX1 antagonist – human MrgX1 receptor antagonism, primary screen; Q96LB2; B-score at 10 µM; hit rate 1.3% among 310,000; MRGX1-HEK293 calcium flux, Fluo-4, BAM8-22 antagonism; stronger effect = lower value;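 active means calcium-response B-score plate-corrected more than 3 library SD below zero, starting fluorescence within 5 deviations, no agonist response on first addition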;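 further: peak minus trough fluorescence over baseline after final BAM8-22 challenge near maximal dose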
MrgX1 allo act – allosterically activates human MrgX1 receptor signaling. Q96LB2. MrgX1-HEK293, Fluo-4 calcium flux, FDSS; stronger effect = higher value. B-score at 10 µM. hit rate 0.63% among 310,000;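 active means plate-corrected calcium response at least 3 library SD above typical, normal starting fluorescence, not activating the receptor alone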;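 further: compound read alongside a low EC10 to EC30 dose of BAM8-22 agonist; peak minus trough fluorescence over baseline measured at the second addition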
MrgX1 ag – human MrgX1 receptor agonism, primary screen; MrgX1-HEK293 cells, Fluo-4 calcium fluorescence, agonist mode; stronger effect = higher value; B-score at 10 µM; hit rate 0.44% among 310,000; AID 588627;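 active means calcium response B-score plate-corrected fluorescence ratio at least 3 library SD, with starting fluorescence B-score inside 5 SD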
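Material: MrgX1-expressing HEK293 cells / Dosing: compound as first of three additions / Incubation: overnight seeding, then 1 h dark dye loading / Signal: Fluo-4 NW calcium fluorescence / Evaluation: B-scored fluorescence response ratio / Benchmarks: positive and negative control wells on each plate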
RGS4 act – potentiators or activators of RGS4; HEK293 M3R/inducible RGS4, carbachol calcium flux Fluo4; stronger effect = lower value; B-score at 10 µM; hit rate 0.92% among 310,000; AID 463111;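 active means B-score of the integrated calcium signal more than 4 SD below the library mean, with starting fluorescence not abnormally high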;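 further: negative B-score means reduced calcium response which marks RGS4 activation or potentiation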
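System – HEK293 FlpIn-TREx cells, stable M3R, doxycycline-inducible RGS4 · Reagent – ECmax carbachol challenge · Times – compound preincubation 20 min at room temperature before agonist · Technique – Fluo4 fluorescence kinetic imaging of calcium · Measure – B score of integrated Fluo4 ratio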
PHOSPHO1 block – inhibitors of human PHOSPHO1 phosphatase | Q8TCT1 | recombinant PHOSPHO1, absorbance phosphatase assay | inhibition, % at 13.3 µM | hit rate 1.1% among 290,000; in the data active means inhibition above about 60%
Target sequence (Q8TCT1 whole entry, looked up): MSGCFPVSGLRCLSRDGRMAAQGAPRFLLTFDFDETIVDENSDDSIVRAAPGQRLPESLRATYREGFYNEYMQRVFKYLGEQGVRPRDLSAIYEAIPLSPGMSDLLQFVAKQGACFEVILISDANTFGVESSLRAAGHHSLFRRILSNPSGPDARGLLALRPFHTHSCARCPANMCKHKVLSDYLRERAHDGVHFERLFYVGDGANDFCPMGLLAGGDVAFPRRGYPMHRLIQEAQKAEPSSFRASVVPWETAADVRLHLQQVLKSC
MrgX1 antag conf – reconfirmed antagonist of human MrgX1 receptor signaling | shares compounds with MrgX1 antagonist | MrgX1-HEK293, BAM8-22 calcium flux, Fluo-4; stronger effect = lower value | remaining BAM8-22 calcium response % of control (stronger effect = lower value), % at 10 µM | hit rate 19% among 2,300;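 active means remaining agonist calcium response no higher than 100% minus 3 SD of agonist-only control wells, with starting fluorescence near control levels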;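 further: agonist BAM8-22 given at a near maximal EC90 to ECmax level; peak minus minimum fluorescence divided by baseline after agonist addition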
HEK293 Ca flux – counter-screen for MrgX1 antagonists: effect in parental HEK293 cells. hit rate 2% among 4,000. Fluo-4 calcium fluorescence, FDSS. shares compounds with MrgX1 antagonist. fluorescence ratio F(max-min)/F0 at 10 µM;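 active means duplicate-averaged calcium fluorescence ratio at least three times the standard deviation of buffer wells, a nonspecific response in parental cells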
HEK293 Ca counter – MrgX1 allosteric activator counter-screen hit in parental HEK293 cells; AID 624114; fluorescence ratio F(max-min)/F0 at 10 µM; shares compounds with MrgX1 antagonist; hit rate 0.4% among 4,000; parental HEK293 calcium flux, Fluo-4 fluorescence ratio; stronger effect = higher value;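 active means calcium fluorescence ratio, averaged over duplicates, at least 3 SD of the buffer-well ratio, meaning a nonspecific response in receptor-free cells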;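 further: untransfected parental HEK293 lacking MrgX1 used as counterscreen for MrgX1 allosteric activators; fluorescence change taken during the second addition on a kinetic imager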
HEK293 Ca cntr2 – activity in parental HEK293 cells lacking MrgX1 receptor | shares compounds with MrgX1 antagonist | Fluo-4 calcium fluorescence (FDSS); stronger effect = higher value | fluorescence ratio F(max-min)/F0 at 10 µM | hit rate 8.7% among 4,000 | AID 624115;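 active means calcium fluorescence ratio at least three times the spread of buffer wells, meaning a non-specific response in parental cells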
The depositor's hits bear a star; i = inactive; nt = not tested or not shown. Shown are actives, neighbours in structure and some others; about 4.5% of the full set was active somewhere.

SMILES	RGS4 inh	MrgX1 antagonist	MrgX1 allo act	MrgX1 ag	RGS4 act	PHOSPHO1 block	MrgX1 antag conf	HEK293 Ca flux	HEK293 Ca counter	HEK293 Ca cntr2
CCOc1cc(/C=N/NC(=O)C(=O)NCCCOC(C)C)cc(Br)c1O	i	i	i	i	i	3	nt	nt	nt	nt
CC1(C(=O)NNC(=O)c2cccc([N+](=O)[O-])c2)CC1(Br)Br (stereo not drawn)	i	i	i	i	i	34	nt	nt	nt	nt
CC(=O)Nc1ccc(NC(=O)CSc2ccc([N+](=O)[O-])cn2)cc1	i	i	i	i	i	2	nt	nt	nt	nt
Cc1cc(-c2onc(C)c2C(=O)O)no1	i	i	i	i	i	37	nt	nt	nt	nt
Cc1cccnc1NC(=S)NC(=O)c1cncc(Br)c1	i	-4.6*	i	i	i	-23	i	i	i	i
COC(=O)c1ccccc1S(=O)(=O)N1CCC(C(=O)OCc2cccc(OC)c2OC)CC1	i	i	i	i	i	nt	nt	nt	nt	nt
CCCCCOc1ccc(/C=c2\sc3nc(=O)c(-c4ccccc4)nn3c2=O)cc1OC	i	i	i	i	i	-1	nt	nt	nt	nt
COc1ccc2nc(SCC(=O)Nc3ccccc3C)[nH]c2c1	i	i	i	i	i	10	nt	nt	nt	nt
N#CC1=C(N)Oc2c(oc(CO)cc2=O)C1c1ccsc1 (stereo not drawn)	i	i	i	i	i	9	nt	nt	nt	nt
Cc1c(C(=O)N2CCN(Cc3ccc4c(c3)OCO4)CC2)sc2ncnc(N3CCN(c4ccccc4)CC3)c12	i	-10*	i	i	i	10	60%*	i	i	i
COc1ccc(C(=O)COC(=O)CCN2C(=O)C3C4CC(C(Br)C4Br)C3C2=O)cc1 (stereo not drawn)	i	-5.4*	i	i	i	4	i	i	i	i
COCc1nc(-c2ccc(-c3ccc(OC)cc3)nc2OC)no1	i	-11*	i	i	i	8	i	i	i	i
O=S(=O)(NC1CCSc2ccccc21)c1ccc(Cl)nc1 (stereo not drawn)	i	i	i	i	i	26	nt	nt	nt	nt
O=C(NC1CCN(Cc2ccccc2)CC1)c1ccccc1OCc1ccccc1	i	i	i	i	i	3	nt	nt	nt	nt
Cc1nc2c(-c3ccc(Cl)cc3)cnn2c2c1CCC2	i	-5.1*	i	i	i	33	i	i	i	i
CCc1ccc2c(c1)C(NC(C)=O)C(=O)N2CCN1CCOCC1 (stereo not drawn)	i	-9.7*	i	i	i	23	i	i	i	i
CCOc1cc(C2NC(=O)NC(c3ccccc3)=C2C(=O)c2ccccc2)c(Br)cc1OCC(=O)O (stereo not drawn)	i	i	i	i	i	34	nt	nt	nt	nt
NC(=O)COC(=O)c1c2c(nc3ccccc13)CCCCC2	i	i	i	i	i	1	nt	nt	nt	nt
Cc1ccccc1OCC(=O)NS(=O)(=O)c1ccc(Cl)cc1	i	-9.2*	i	i	i	10	83%*	i	i	i
Cc1ccccc1NC(=O)Cc1nc(CCl)cs1	i	-5.4*	i	i	i	-10	i	i	i	i
CC1(c2ccc(C#N)cc2)NC(=O)N(CC(=O)Nc2cc(S(=O)(=O)N3CCOCC3)ccc2Cl)C1=O (stereo not drawn)	i	-7.3*	i	i	i	32	i	i	i	i
COc1ccccc1/C=C1\Cc2ccccc2C1=O	i	i	i	i	i	38	nt	nt	nt	nt
CC1CCC2(CC1)NC(=O)N(CC(=O)Nc1ccc(N3CCOCC3)cc1)C2=O (stereo not drawn)	i	-4.7*	i	i	i	-9	84%*	i	i	i
CCCNc1nc(C)cc(-c2cc(C(=O)Nc3ccccc3)on2)n1	i	i	i	i	i	nt	nt	nt	nt	nt
O=[N+]([O-])c1ccc(NCc2ccccc2N2CCC(CO)CC2)nc1	i	i	i	i	i	33	nt	nt	nt	nt
SMILES	RGS4 inh	MrgX1 antagonist	MrgX1 allo act	MrgX1 ag	RGS4 act	PHOSPHO1 block	MrgX1 antag conf	HEK293 Ca flux	HEK293 Ca counter	HEK293 Ca cntr2
COCCNC(=O)C1CC2Cn3c(nc4cc5ccccc5cc43)C2N1C (stereo not drawn)	i	-5.3*	i	i	i	40	i	i	i	i
Cc1ccc(S(=O)(=O)N2CCN(C(=O)c3ccc(-n4cncn4)c([N+](=O)[O-])c3)CC2)cc1C	i	i	i	i	i	nt	nt	nt	nt	nt
O=C(Nc1cccc(C(=O)N2CCCCCC2)c1)c1ccco1	i	-4.7*	i	i	i	22	i	i	i	i
O=C(O)c1cc2c([nH]c1=O)CCCC2	i	i	i	i	i	-20	nt	nt	nt	nt
COc1ccccc1NCC(O)Cn1c2ccccc2c2ccccc21 (stereo not drawn)	i	i	i	i	i	-22	nt	nt	nt	nt
Cc1ccc(NC(=O)C2(c3cccs3)CCOCC2)cc1C	i	-4.8*	i	i	i	2	i	i	i	i
CCOC(=O)c1ccc(NC(=O)CN2CCN(C(=O)C3CCCO3)CC2)cc1 (stereo not drawn)	i	-6.3*	i	i	i	nt	i	i	i	i
CCCn1c2c(c(O)c(C(=O)Nc3nccs3)c1=O)CCCC2	i	i	i	i	i	0	nt	nt	nt	nt
COc1ccc(C2=NOC(C(=O)NCc3ccccn3)C2)cc1 (stereo not drawn)	i	i	i	i	i	3	nt	nt	nt	nt
COc1ccc(S(=O)(=O)n2ccc(C(C)Oc3ccc(-c4ccccc4)c(F)c3)n2)cc1 (stereo not drawn)	i	-6.6*	i	i	i	2	i	i	i	i
C/C=C/c1ccc(Oc2nnnn2-c2ccc(C(=O)O)cc2)c(OC)c1	i	-4.6*	i	i	i	-27	i	i	i	i
